aDG glyco up: activators of alpha-DG glycosylation, primary screen, uHTS, Pro5-aDG cells, AlphaScreen | 360,000 compounds, 0.22% hits | alpha-DG glycosylation AlphaScreen (IIH6); 0% Pro5, 100% B10-LARGE cell signal | activation, % at 10 µM | AID 624168, 2012;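 active = activation of at least 8% versus controls, or a plate z-score of at least 8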;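 also: Pro5 are CHO cells carrying HIG-tagged alpha-DG that lacks glycosylation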
NR1D1 modulator: modulators of Rev-erb alpha DNA binding, primary screen, biochemical, FITC-DNA, fluorescence polarization, uHTS | Nuclear receptor subfamily 1 group D member 1 (Homo sapiens), P20393 | Rev-erbα–FITC-DNA binding, 90 min | activity, % at 10 µM | 370,000 compounds, 0.79% hits;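 active = activity above about 14%, limit read from the data; passing the limit was not always enough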;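 also: 0% = DMSO wells with 35 nM protein and 100% = DMSO wells with 750 nM protein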
CSN inh: inhibitors of CSN-mediated cullin deneddylation, primary screen, biochemical, fluorescence polarization, uHTS | COP9 signalosome complex subunit 5 (Homo sapiens), Q92905 | Purified CSN, SCF-Nedd8-OG deneddylation | inhibition, % at 12.5 µM | 360,000 compounds, 0.38% hits | AID 651999, 2013;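 active = pattern-corrected inhibition above about 35%, with an unprinted fluorescence ratio check between 0.5 and 1.5, limit read from the data, passing the limit was not always enough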;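 also: 0% = enzyme with substrate and 100% = substrate without enzyme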
Target sequence (Q92905 whole entry, looked up, one chain of several): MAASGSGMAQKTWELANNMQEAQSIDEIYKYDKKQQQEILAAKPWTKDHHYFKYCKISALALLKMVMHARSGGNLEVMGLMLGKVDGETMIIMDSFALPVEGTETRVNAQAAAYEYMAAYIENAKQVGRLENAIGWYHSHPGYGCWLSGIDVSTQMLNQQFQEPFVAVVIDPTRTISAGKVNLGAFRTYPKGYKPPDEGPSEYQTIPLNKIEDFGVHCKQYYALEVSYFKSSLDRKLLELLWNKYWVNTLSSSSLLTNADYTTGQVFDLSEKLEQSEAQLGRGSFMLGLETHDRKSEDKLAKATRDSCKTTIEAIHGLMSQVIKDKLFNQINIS
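Material: purified human Csn5 enzyme expressed in HEK293T cells / Medium: Tris buffer pH 7.5, NaCl, DTT, Tween-20, trehalose, ovalbumin / Compound dosing: 12.5 µM single point / Schedule: 90 min incubation of compound, enzyme and substrate at room temperature / Signal: fluorescence polarization of the substrate / Control set: no-enzyme wells high, enzyme-with-substrate wells low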
HNF4A DNA FP: change in binding of human HNF4A to DNA, primary screen, biochemical, fluorescence polarization, FITC-DNA; 360,000 compounds, 0.3% hits; 1 h; AID 1224865, 2016; Hepatocyte nuclear factor 4-alpha (Homo sapiens), P41235; activity change, % at 10 µM; in the data active = activity change above about 30%, passing the limit was not always enough
Rev-erbA confirm: modulators of Rev-erb alpha DNA binding, confirmation, biochemical, FITC-DNA, fluorescence polarization, single point. shares compounds with NR1D1 modulator. 90 min. activation, % at 25 µM. 3,000 compounds, 61% hits. AID 1259319, 2017;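 active = activation at or above a set limit, or at least 3 SD above the negative control mean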;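 also: 0% = 35 nM protein with DMSO and 100% = 750 nM protein high control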
RORg counter: modulation of RORgamma DNA binding, dose response, counter-screen for Rev-erb alpha modulator project, biochemical, fluorescence polarization, FITC-DNA; shares compounds with NR1D1 modulator; purified RORgamma protein-FITC-DNA binding; IC50, µM; 910 compounds, 8% hits; AID 1259320, 2017;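 active = Compounds whose fitted half-maximal concentration for disrupting protein-DNA binding is below 10 micromolar; the record names Rev-erb in its text, so the target is in doubt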
The depositor's hits bear a star; i = inactive; nt = no result given. Sampled rows, rich in hits. Any-hit rate of the full collection: about 1.5%.

SMILES	aDG glyco up	NR1D1 modulator	CSN inh	HNF4A DNA FP	Rev-erbA confirm	others
C/C=C(/C(=C/C)c1ccc(O)cc1)c1ccc(O)cc1	0	31*	25	-2	40*	RORg counter=>40
CC(C)C[C@@H]1NC(=O)[C@H]2C[C@@]3(C)c4ccccc4N[C@H]3N2C1=O	nt	-4	nt	nt	nt
COCC(=O)N[C@@H]1C[C@@H]2O[C@H](CO)CC[C@@H]2O[C@@H]1CCc1ccc(-c2ccccc2)cc1	nt	-1	nt	nt	nt
COc1ccccc1C(=O)Nc1ccc2oc(-c3ccc(F)cc3)nc2c1	0	36*	23	-1	33*	RORg counter=i
COc1ccc2sc3cccc(NCCN(C)C)c3c(=O)c2c1	0	-1	4	19	nt
O=C(CSc1nnc(-c2ccccn2)n1-c1ccc(Cl)cc1)Nc1cccc2ccccc12	nt	-3	nt	nt	nt
Cc1ccccc1N1CCN(C(=O)COc2cc(=O)n(C)c3ccccc23)CC1	nt	-1	nt	nt	nt
CCOC(=O)/C(=C/C=C1\Sc2ccccc2N1CC)C(C)=O	0	nt	133	176	nt
Fc1cnc(N2CCc3ccccc32)nc1N1CCc2ccccc21	0	57*	4	3	137*	RORg counter=>40
COc1cc(/C=C2\SC(=Nc3ccccc3)NC2=O)cc(Cl)c1O	0	10	150	123	nt
Cc1cccc(NC(=O)CN(C)C(=O)c2ccc(N3CCCCCC3)c([N+](=O)[O-])c2)c1C	0	17*	-4	-2	-4
C=CCN1[C@@H](Cc2ccccc2)COc2cccc(N3CCCC3)c2S1(=O)=O	nt	1	nt	nt	nt
CCOC(=O)c1sc2nc(C)[nH]c(=S)c2c1C	0	62*	-1	14	19*
CCc1ccc(Nc2n[n+](-c3ccccc3)c(-c3ccc(OCc4ccccc4)cc3)s2)cc1	2	16*	7	-5	5
COc1ccccc1-c1ccc2c(c1)C(C)(Cc1cccc(C#N)c1)C(=O)N2 (stereo not drawn)	0	46*	0	2	43*	RORg counter=>40
COc1ccnc(N2CCN(c3cccc(C(F)(F)F)c3)CC2)c1C#N	0	28*	0	-2	6
COC(=O)[C@]12C[C@H](CC(=O)NCC34CC5CC(CC(C5)C3)C4)C(=O)N(Cc3ccco3)C1=C[C@H](C1CCCC1)O[C@@H]2C	nt	2	nt	nt	nt
Cc1cc(C)nc(N2CCC(C(=O)N(C)CCc3ccccc3)CC2)n1	nt	-6	nt	nt	nt
COc1ccc2c(COC(=O)c3n[nH]c4ccccc34)cc(=O)oc2c1	0	59*	38*	1	34*	RORg counter=>40
COc1ccc(CCNc2nc(=S)[nH]c3cc(OC)c(OC)cc23)cc1OC	1	0	0	3	nt
CC(=O)Nc1ccc(-c2cc(-c3ccc(NC(C)=O)cc3)nc(-c3ccc(NC(C)=O)cc3)n2)cc1	0	52*	-3	-3	35*
CC(C)OC(=O)CSc1nc2cc3c(cc2cc1C#N)OCO3	1	49*	0	0	9
O=C(Nc1ccccc1-c1nc2ccccc2[nH]1)c1ccc(S(=O)(=O)N2CCCCC2)cc1	0	1	5	-1	nt
CC(C)c1ccc(S(=O)(=O)c2cc3cc(Br)ccc3oc2=O)cc1	0	19*	-10	-5	15
Cc1c(OCC(=O)Nc2cccnc2)ccc2c3c(c(=O)oc12)CCC3	0	4	3	0	nt
SMILES	aDG glyco up	NR1D1 modulator	CSN inh	HNF4A DNA FP	Rev-erbA confirm	others
Cc1ccc2c(c1)C1CS(=O)(=O)N(C3CCCC3)C(=O)N1C2 (stereo not drawn)	nt	1	nt	nt	nt
O=C(Cn1nnc(-c2ccccc2NC(=O)c2ccccc2F)n1)NC1CCCC1	0	23*	-16	0	27*
C[C@@H]1/C=C/CC(=O)N2[C@H](CC(=O)N[C@@H]1c1ccccc1)C[C@@H](C)[C@H]2c1ccccc1	nt	-3	nt	nt	nt
Cc1cccc(N2C(=O)CC(Sc3nc(-c4ccccc4)c4cc(Cl)ccc4n3)C2=O)c1 (stereo not drawn)	0	20*	6	-3	-14
CCOC(=O)c1nn(-c2ccc(Cl)cc2)c2nc(CC)c(C#N)c(=O)n12	0	33*	-4	6	6
N#C/C(=C\c1ccc(-c2ccc(C(=O)O)cc2)o1)c1nc2ccccc2[nH]1	0	42*	126	145	27*
COc1ccccc1N1CCN(c2ccc3cc(S(=O)(=O)N4CCCCC4)ccc3n2)CC1	2	-8	0	2	nt
CCOC(=O)c1c(NC(=O)C2CCCO2)sc(C(=O)OC(C)(C)C)c1C (stereo not drawn)	0	46*	0	-3	31*
CC(C)Cn1c(N)c(C(=O)CSc2ncnc3sc4c(c23)CCCC4)c(=O)n(C)c1=O	1	65*	7	5	14
COc1cc(-c2nc(-c3ccc(Br)o3)no2)cc(OC)c1OC	0	27*	3	6	8
COc1ccc(N/C=C2\C(=O)c3c(sc(C)c3C)N(C)S2(=O)=O)cc1	0	78*	5	1	5
COC(CNC(=O)c1ccc2c(=O)n(Cc3ccc4c(c3)OCO4)c(=S)[nH]c2c1)OC	0	3	-3	3	nt
CO[C@H]([C@H](C)/C=C/N(C)C=O)[C@@H](C)C(=O)CC[C@H](C)[C@H](O)[C@H](C)[C@H]1OC(=O)/C=C/C(C)=C/C[C@H](O)C[C@@H]2C=CC[C@@H](C[C@H](OC)[C@@H](C)[C@@H](OC)C[C@@H](OC)[C@@H]1C)O2	nt	-2	nt	nt	nt
